# Measurements reported in ChEMBL document CHEMBL4261658, “4-Hydroxy-3-nitro-5-ureido-benzenesulfonamides Selectively Target the Tumor-Associated Carbonic Anhydrase Isoforms IX and XII Showing Hypoxia-Enhanced Antiproliferative Profiles” (J Med Chem, 2018).
# Columns and labels:
# MDA-MB-231 [1] = assay: Cytotoxicity against human MDA-MB-231 cells assessed as cell viability at 30 uM after 48 hrs under normoxic conditions by MTT assay (reference value: 100%); type: functional; details: MDA-MB-231, 48 h, read-out: Activity
# In short: (§1)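 Cells cultured in high-glucose DMEM with 20% FBS at 37 °C and 5% CO2, seeded at 1x10^4/well, then dosed 24 h later (0–200 μM) for 48 h. Hypoxia: 1% O2, 5% CO2, balance N2 in a hypoxic workstation; normoxia: 20% O2 in air, 5% CO2. MTT (1 mg/ml) for 30 min at 37 °C, formazan dissolved in DMSO, A550. Untreated control set to 100%; quadruplicates, ≥3 cell batches, mean ± S.E.M.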
# PC-3 [2] = assay: Cytotoxicity against human PC3 cells assessed as reduction in cell viability after 48 hrs under hypoxic conditions by MTT assay; type: functional, cell-based; details: for IC50: PC-3, 48 h; in short: as §1
# Carbonic anhydrase 12 = Carbonic anhydrase 12 (Homo sapiens, UniProt O43570)
# PC-3 [3] = assay: Cytotoxicity against human PC3 cells assessed as cell viability at 100 uM after 48 hrs under normoxic conditions by MTT assay (reference value: 100%); type: functional; details: PC-3, 48 h, read-out: Activity; in short: as §1
# Carbonic anhydrase 9 = Carbonic anhydrase 9 (Homo sapiens, UniProt Q16790); assay: Inhibition of carbonic anhydrase 9 (unknown origin) preincubated for 15 mins by stopped flow CO2 hydration assay
# PC-3 [4] = assay: Cytotoxicity against human PC3 cells assessed as reduction in cell viability after 48 hrs under normoxic conditions by MTT assay; type: functional, cell-based; details: for IC50: PC-3, 48 h; in short: as §1
# HT-29 [5] = assay: Cytotoxicity against human HT-29 cells assessed as cell viability at 100 uM after 48 hrs under hypoxic conditions by MTT assay (reference value: 100%); type: functional; details: Homo sapiens, HT-29, 48 h; read-out: Activity; in short: as §1
# HT-29 [6] = assay: Cytotoxicity against human HT-29 cells assessed as cell viability at 300 uM after 48 hrs under hypoxic conditions by MTT assay (reference value: 100%); type: functional; details: HT-29, 48 h, read-out: Activity
# MDA-MB-231 [7] = assay: Cytotoxicity against human MDA-MB-231 cells assessed as reduction in cell viability after 48 hrs under hypoxic conditions by MTT assay; type: functional, cell-based; details: for IC50: MDA-MB-231, 48 h; in short: as §1
# MDA-MB-231 [8] = assay: Cytotoxicity against human MDA-MB-231 cells assessed as reduction in cell viability after 48 hrs under normoxic conditions by MTT assay; type: functional, cell-based; details: for IC50: MDA-MB-231, 48 h; in short: as §1
# HT-29 [9] = assay: Cytotoxicity against human HT-29 cells assessed as reduction in cell viability after 48 hrs under hypoxic conditions by MTT assay; type: functional, cell-based; details: for IC50: HT-29, 48 h; in short: as §1
# HT-29 [10] = assay: Cytotoxicity against human HT-29 cells assessed as reduction in cell viability after 48 hrs under normoxic conditions by MTT assay; type: functional, cell-based; details: for IC50: HT-29, 48 h; in short: as §1
# MDA-MB-231 [11] = assay: Cytotoxicity against human MDA-MB-231 cells assessed as cell viability at 200 uM after 48 hrs under hypoxic conditions by MTT assay (reference value: 100%); type: functional; details: MDA-MB-231, 48 h, read-out: Activity; in short: as §1
# PC-3 [12] = assay: Cytotoxicity against human PC3 cells assessed as cell viability at 100 uM after 48 hrs under hypoxic conditions by MTT assay (reference value: 100%); type: functional; details: PC-3, 48 h, read-out: Activity; in short: as §1
# HT-29 [13] = assay: Cytotoxicity against human HT-29 cells assessed as cell viability at 30 uM after 48 hrs under hypoxic conditions by MTT assay (reference value: 100%); type: functional; details: Homo sapiens, HT-29, 48 h; read-out: Activity; in short: as §1
# Homo sapiens = species on record: Homo sapiens; assay: Selectivity ratio of Ki for carbonic anhydrase 2 (unknown origin) to Ki for carbonic anhydrase 9 (unknown origin)
# MDA-MB-231 [14] = assay: Cytotoxicity against human MDA-MB-231 cells assessed as cell viability at 200 uM after 48 hrs under normoxic conditions by MTT assay (reference value: 100%); type: functional; details: MDA-MB-231, 48 h, read-out: Activity; in short: as §1
# PC-3 [15] = assay: Cytotoxicity against human PC3 cells assessed as cell viability at 30 uM after 48 hrs under normoxic conditions by MTT assay (reference value: 100%); type: functional; details: PC-3, 48 h, read-out: Activity; in short: as §1
# PC-3 [16] = assay: Cytotoxicity against human PC3 cells assessed as cell viability at 30 uM after 48 hrs under hypoxic conditions by MTT assay (reference value: 100%); type: functional; details: PC-3, 48 h, read-out: Activity; in short: as §1
# MDA-MB-231 [17] = assay: Cytotoxicity against human MDA-MB-231 cells assessed as cell viability at 30 uM after 48 hrs under hypoxic conditions by MTT assay (reference value: 100%); type: functional; details: MDA-MB-231, 48 h, read-out: Activity; in short: as §1
# HT-29 [18] = assay: Cytotoxicity against human HT-29 cells assessed as cell viability at 30 uM after 48 hrs under normoxic conditions by MTT assay (reference value: 100%); type: functional; details: Homo sapiens, HT-29, 48 h; read-out: Activity; in short: as §1
# HT-29 [19] = assay: Cytotoxicity against human HT-29 cells assessed as cell viability at 100 uM after 48 hrs under normoxic conditions by MTT assay (reference value: 100%); type: functional; details: Homo sapiens, HT-29, 48 h; read-out: Activity; in short: as §1
# PC-3 [20] = assay: Cytotoxicity against human PC3 cells assessed as cell viability at 200 uM after 48 hrs under normoxic conditions by MTT assay (reference value: 100%); type: functional; details: PC-3, 48 h, read-out: Activity; in short: as §1
# MDA-MB-231 [21] = assay: Potency index, ratio of cytotoxicity against human MDA-MB-231 cells assessed as reduction in cell viability at 100 uM after 48 hrs under hypoxic conditions by MTT assay to cytotoxicity against human MDA-MB-231 cells assessed as reduction in cell viability at 100 uM after 48 hrs under normoxic conditions by MTT assay; type: functional
# MDA-MB-231 [22] = assay: Cytotoxicity against human MDA-MB-231 cells assessed as cell viability at 100 uM after 48 hrs under normoxic conditions by MTT assay (reference value: 100%); type: functional; details: MDA-MB-231, 48 h, read-out: Activity; in short: as §1
# MDA-MB-231 [23] = assay: Cytotoxicity against human MDA-MB-231 cells assessed as cell viability at 100 uM after 48 hrs under hypoxic conditions by MTT assay (reference value: 100%); type: functional; details: MDA-MB-231, 48 h, read-out: Activity; in short: as §1
# PC-3 [24] = assay: Cytotoxicity against human PC3 cells assessed as cell viability at 200 uM after 48 hrs under hypoxic conditions by MTT assay (reference value: 100%); type: functional; details: PC-3, 48 h, read-out: Activity; in short: as §1
# Carbonic anhydrase 1 = Carbonic anhydrase 1 (Homo sapiens, UniProt P00915); assay: Inhibition of recombinant human cytosolic carbonic anhydrase 1 preincubated for 15 mins by stopped flow CO2 hydration assay
# HT-29 [25] = assay: Cytotoxicity against human HT-29 cells assessed as cell viability at 200 uM after 48 hrs under normoxic conditions by MTT assay (reference value: 100%); type: functional; details: Homo sapiens, HT-29, 48 h; read-out: Activity; in short: as §1
# HT-29 [26] = assay: Cytotoxicity against human HT-29 cells assessed as cell viability at 200 uM after 48 hrs under hypoxic conditions by MTT assay (reference value: 100%); type: functional; details: Homo sapiens, HT-29, 48 h; read-out: Activity; in short: as §1
# Carbonic anhydrase 12, sequence (O43570 whole entry): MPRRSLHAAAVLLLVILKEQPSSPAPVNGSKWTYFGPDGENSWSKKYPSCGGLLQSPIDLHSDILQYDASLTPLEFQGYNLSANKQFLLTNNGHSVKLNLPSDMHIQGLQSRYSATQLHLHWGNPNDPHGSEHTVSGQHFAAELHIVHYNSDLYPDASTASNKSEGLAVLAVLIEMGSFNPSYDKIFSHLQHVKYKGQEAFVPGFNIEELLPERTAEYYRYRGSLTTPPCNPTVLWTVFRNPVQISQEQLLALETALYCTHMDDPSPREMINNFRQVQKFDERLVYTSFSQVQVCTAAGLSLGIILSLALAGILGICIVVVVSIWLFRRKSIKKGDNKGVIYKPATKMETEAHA
# Carbonic anhydrase 1, sequence (P00915 whole entry): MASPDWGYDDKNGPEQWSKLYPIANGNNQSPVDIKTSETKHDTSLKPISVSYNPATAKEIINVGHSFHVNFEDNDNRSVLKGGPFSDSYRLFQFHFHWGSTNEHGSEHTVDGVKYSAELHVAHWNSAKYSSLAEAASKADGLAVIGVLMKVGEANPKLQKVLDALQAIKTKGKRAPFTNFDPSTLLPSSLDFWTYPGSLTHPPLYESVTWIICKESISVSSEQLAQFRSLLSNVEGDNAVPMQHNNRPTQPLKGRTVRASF
Compound,viability at 30 µM (MDA-MB-231 [1]),Activity (PC-3 [2]),IC50 (PC-3 [2]),Ki (Carbonic anhydrase 12),viability at 100 µM (PC-3 [3]),Ki (Carbonic anhydrase 9),Activity (PC-3 [4]),IC50 (PC-3 [4]),viability at 100 µM (HT-29 [5]),Activity (MDA-MB-231 [7]),IC50 (MDA-MB-231 [7]),Activity (MDA-MB-231 [8]),IC50 (MDA-MB-231 [8]),Activity (HT-29 [9]),IC50 (HT-29 [9]),Activity (HT-29 [10]),IC50 (HT-29 [10]),viability at 200 µM (MDA-MB-231 [11]),viability at 100 µM (PC-3 [12]),viability at 30 µM (HT-29 [13]),also measured
NS(=O)(=O)c1cc(NC(=O)Nc2cc(C(F)(F)F)cc(C(F)(F)F)c2)c(O)c([N+](=O)[O-])c1,106%,Dose-dependent effect,70.6 µM,0.46 µM,23.4%,0.34 µM,Dose-dependent effect,68.6 µM,63.6%,Dose-dependent effect,63.2 µM,Dose-dependent effect,196 µM,Dose-dependent effect,133 µM,Dose-dependent effect,60.2 µM,20.2%,20.1%,98.6%,viability at 300 µM (HT-29 [6]): 25.6%; Ratio Ki (Homo sapiens): 5; viability at 200 µM (MDA-MB-231 [14]): 45.8%; viability at 30 µM (PC-3 [15]): 118%; viability at 30 µM (PC-3 [16]): 109%; viability at 30 µM (MDA-MB-231 [17]): 100%; viability at 30 µM (HT-29 [18]): 102%; viability at 100 µM (HT-29 [19]): 22.7%; viability at 200 µM (PC-3 [20]): 20.9%; Ratio (MDA-MB-231 [21]): 4; viability at 100 µM (MDA-MB-231 [22]): 101%; viability at 100 µM (MDA-MB-231 [23]): 19.8%; viability at 200 µM (PC-3 [24]): 19.6%
NS(=O)(=O)c1cc(NC(=O)Nc2ccccc2)c(O)c([N+](=O)[O-])c1,–,–,–,0.83 µM,–,0.94 µM,–,–,–,–,–,–,–,–,–,–,–,–,–,–,Ratio Ki (Homo sapiens): 3; Ki (Carbonic anhydrase 1): > 50 µM
NS(=O)(=O)c1cc(NC(=O)c2ccc(F)cc2)c(OC(=O)c2ccc(F)cc2)c([N+](=O)[O-])c1,89.5%,Dose-dependent effect,56.3 µM,0.21 µM,13.9%,0.1 µM,Dose-dependent effect,30.6 µM,24.2%,Dose-dependent effect,52.3 µM,Dose-dependent effect,> 200 µM,Dose-dependent effect,58.6 µM,Dose-dependent effect,40.6 µM,13%,29.9%,96.6%,viability at 200 µM (HT-29 [25]): 6.6%; viability at 200 µM (MDA-MB-231 [14]): 85.8%; viability at 30 µM (PC-3 [15]): 51.6%; viability at 30 µM (PC-3 [16]): 95.7%; viability at 30 µM (MDA-MB-231 [17]): 92.9%; viability at 30 µM (HT-29 [18]): 62.8%; viability at 200 µM (HT-29 [26]): 8.4%; viability at 100 µM (HT-29 [19]): 5.7%; viability at 200 µM (PC-3 [20]): 10.2%; viability at 100 µM (MDA-MB-231 [22]): 89.3%; viability at 100 µM (MDA-MB-231 [23]): 13.3%; viability at 200 µM (PC-3 [24]): 15.6%
Nc1cc(S(N)(=O)=O)cc([N+](=O)[O-])c1O,93%,Dose-dependent effect,> 200 µM,0.2 µM,91.8%,0.21 µM,Dose-dependent effect,> 200 µM,93.2%,Dose-dependent effect,> 200 µM,Dose-dependent effect,> 200 µM,Dose-dependent effect,> 200 µM,Dose-dependent effect,> 200 µM,60.2%,58.4%,108%,viability at 200 µM (HT-29 [25]): 105%; viability at 200 µM (MDA-MB-231 [14]): 78.8%; viability at 30 µM (PC-3 [15]): 69.7%; viability at 30 µM (PC-3 [16]): 81.8%; viability at 30 µM (MDA-MB-231 [17]): 81.3%; viability at 30 µM (HT-29 [18]): 95.7%; viability at 200 µM (HT-29 [26]): 100%; viability at 100 µM (HT-29 [19]): 107%; viability at 200 µM (PC-3 [20]): 92.3%; viability at 100 µM (MDA-MB-231 [22]): 81.4%; viability at 100 µM (MDA-MB-231 [23]): 72.8%; viability at 200 µM (PC-3 [24]): 55.3%
